Activity calls are given as the source filed them.
Tests used:
Plasmodium falciparum [1] = assay: […] antimalarial activity against Plasmodium falciparum W-2; format: functional, organism-based
Plasmodium falciparum [2] = assay: […] antimalarial activity against Plasmodium falciparum D6; format: functional, organism-based
Mus musculus [3] = assay: Mean survival time of the treated mice (Mus musculus) beyond that of the control animals against Plasmodium berghei at dose 40(mg/kg); format: functional
Mus musculus [4] = assay: Mean survival time of the treated mice (Mus musculus) beyond that of the control animals against Plasmodium berghei at dose 640(mg/kg); Survival beyond 60 days is considered curative; format: functional
Mus musculus [5] = assay: Mean survival time of the treated mice (Mus musculus) beyond that of the control animals against Plasmodium berghei at dose 80(mg/kg); format: functional
Plasmodium berghei = assay: […] antimalarial activity against drug-resistant Plasmodium berghei KBG173; format: functional
Mus musculus [6] = assay: Mean survival time of the treated mice (Mus musculus) beyond that of the control animals against Plasmodium berghei at dose 160 mg/kg); format: functional
[7] = Resistance index is defined as the ratio of IC50 of Plasmodium falciparum(W-2) clone to IC50 of Plasmodium falciparum(D6) clone; format: functional
Summary of the method: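 Ratio of IC50 W-2 to IC50 D-6 for P. falciparum. […] Activity is read as inhibition of tritiated hypoxanthine uptake.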

Mus musculus [8] = assay: Mean survival time of the treated mice (Mus musculus) beyond that of the control animals against Plasmodium berghei at dose 20(mg/kg); format: functional
Mus musculus [9] = assay: Mean survival time of the treated mice (Mus musculus) beyond that of the control animals against Plasmodium berghei at dose 320(mg/kg); format: functional
Mus musculus [10] = assay: Mean survival time of the treated mice (Mus musculus) beyond that of the control animals against Plasmodium berghei at dose 320(mg/kg); Survival beyond 60 days is considered curative; Experiment I; format: functional
Mus musculus [11] = assay: Mean survival time of the treated mice (Mus musculus) beyond that of the control animals against Plasmodium berghei at dose 160 (mg/kg); Experiment I; format: functional
Mus musculus [12] = assay: Mean survival time of the treated mice (Mus musculus) beyond that of the control animals against Plasmodium berghei at dose 80(mg/kg); Experiment I; format: functional
Mus musculus [13] = assay: Mean survival time of the treated mice (Mus musculus) beyond that of the control animals against Plasmodium berghei at dose 40(mg/kg); Experiment II; format: functional
Mus musculus [14] = assay: Mean survival time of the treated mice (Mus musculus) beyond that of the control animals against Plasmodium berghei at dose 80(mg/kg); Experiment II; format: functional
Mus musculus [15] = assay: Mean survival time of the treated mice (Mus musculus) beyond that of the control animals against Plasmodium berghei at dose 40(mg/kg); Experiment I; format: functional
Mus musculus [16] = assay: Mean survival time of the treated mice (Mus musculus) beyond that of the control animals against Plasmodium berghei at dose 640(mg/kg); Experiment I; not active; format: functional
Mus musculus [17] = assay: Mean survival time of the treated mice (Mus musculus) beyond that of the control animals against Plasmodium berghei at dose 160 (mg/kg); Experiment II; format: functional
Mus musculus [18] = assay: Mean survival time of the treated mice (Mus musculus) beyond that of the control animals against Plasmodium berghei at dose 20(mg/kg); Experiment II; format: functional
Mus musculus [19] = assay: Mean survival time of the treated mice (Mus musculus) beyond that of the control animals against Plasmodium berghei at dose 20(mg/kg); Experiment I; format: functional
Mus musculus [20] = assay: Mean survival time of the treated mice (Mus musculus) beyond that of the control animals against Plasmodium berghei at dose 320(mg/kg); Survival beyond 60 days is considered curative; Experiment II; active(A); format: functional
Mus musculus [21] = assay: Mean survival time of the treated mice (Mus musculus) beyond that of the control animals against Plasmodium berghei at dose 640(mg/kg); Experiment II; Survival beyond 60 days is considered curative (C).; format: functional
Mus musculus [22] = assay: Mean survival time of the treated mice (Mus musculus) beyond that of the control animals against Plasmodium berghei at dose 640(mg/kg); Experiment II; Survival beyond 60 days is considered curative (C); format: functional
Mus musculus [23] = assay: Mean survival time of the treated mice (Mus musculus) beyond that of the control animals against Plasmodium berghei at dose 320(mg/kg); Experiment I; format: functional
Mus musculus [24] = assay: Mean survival time of the treated mice (Mus musculus) beyond that of the control animals against Plasmodium berghei at dose 640(mg/kg); Experiment I; format: functional
Mus musculus [25] = assay: Mean survival time of the treated mice (Mus musculus) beyond that of the control animals against Plasmodium berghei at dose 320(mg/kg); Survival beyond 60 days is considered curative; Experiment II; Survival beyond 60 days is considered curative (C); format: functional
Mus musculus [26] = assay: Mean survival time of the treated mice (Mus musculus) beyond that of the control animals against Plasmodium berghei at dose 160 (mg/kg); Experiment II; active (A); format: functional

Compound	IC50 (Plasmodium falciparum [1]) [nM]	IC50 (Plasmodium falciparum [2]) [nM]	ED50 (Plasmodium berghei) [mg/kg]	Resistance index [7]	T-C (Mus musculus [11]) [days]	T-C (Mus musculus [12]) [days]	T-C (Mus musculus [13]) [days]	T-C (Mus musculus [14]) [days]	T-C (Mus musculus [15]) [days]	T-C (Mus musculus [16])	T-C (Mus musculus [17]) [days]	T-C (Mus musculus [18]) [days]	T-C (Mus musculus [19]) [days]	T-C (Mus musculus [20]) [days]	T-C (Mus musculus [22]) [days]	T-C (Mus musculus [23]) [days]	also measured
C[C@@H]1CC[C@H]2[C@@H](C)C(=O)O[C@@H]3O[C@@]4(C)CC[C@@H]1[C@]32OO4 [ARTEMISININ]	2.2	4.7	607	0.47													T-C (Mus musculus [3]): 1.7 days; T-C (Mus musculus [4]): 2 days; T-C (Mus musculus [5]): 2.3 days; T-C (Mus musculus [6]): 3.9 days; T-C (Mus musculus [8]): 1.5 days; T-C (Mus musculus [9]): 5.1 days
CC1CC(C)CC2(C1)OOC1(CC(C)CC(C)C1)OO2 (stereo unspecified)	13	50		0.26	5.5	2.4	1	3.8	1.3	inactive	5.8	0.6	1.5	7.4			T-C (Mus musculus [10]): 1 days; T-C (Mus musculus [21]): 2 days
CC1CCC2(CC1)OOC1(CCC(C)CC1)OO2 (stereo unspecified)	58	8.2		7.1	2.4	0.1	0.5	2	0.4	1 days	3.2	0.3	0.1	13	1	1.9	
C[C@@H]1CCCCC12OOC1(CCCC[C@@H]1C)OO2 (stereo partly specified) [WR-148999]	3.4	6.9	382	0.49	9.6	1.6	1.2	5	1.8			0.7	0.2		5	1	T-C (Mus musculus [24]): 3 days; T-C (Mus musculus [25]): 3 days; T-C (Mus musculus [26]): 12 days

Reference: ChEMBL document CHEMBL1126302, “Dispiro-1,2,4,5-tetraoxanes: a new class of antimalarial peroxides” (J Med Chem, 1992)
